The array DNA melting data of Ke et al. (doi:10.1101/2024.01.08.574731)

Legend:
[1] = folding enthalpy; higher = less favourable; fluorescence melt of hairpins on a sequencing array, two-state fit; details: sodium 0.088 M
How it was run: (§1)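 On a sequenced MiSeq flow cell, library hairpins with annealed Cy3 and quencher oligos were imaged for Cy3 fluorescence in 2.5 °C steps up to 60 °C, in 50 mM Na-HEPES pH 8.0, 25 mM NaCl. Normalisation used pre-quench Cy3 and control constructs. Bootstrapped two-state fits gave melting temperature and folding enthalpy, combined by inverse variance across four replicates and with fitted temperatures raised by 9.35 °C to match UV melts.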

[2] = melting temperature; fluorescence melt of hairpins on a sequencing array, two-state fit, raised by 9.35 °C to match UV melts; details: sodium 0.088 M
How it was run: as §1

Sequence | folding enthalpy [1] | Tm [2]
GTCCGGCGAAAGCCAGAC (((.(((....))).))) | -27.5 kcal/mol | 50.7 °C
GTCCGGGCGAAAGCCGAC (((..(((....)))))) | -11.1 kcal/mol | 44.3 °C
GTCCGGGGAAACCCAGAC (((.(((....))).))) | -29.6 kcal/mol | 42.8 °C
GTCCGGTCGAAAGACGAC (((..(((....)))))) | -12.6 kcal/mol | 38.5 °C
GTCCGTGGAAACACGAAC ((.((((....)))).)) | -21 kcal/mol | 39.7 °C
GTCCTACGAAAGTACGAC (((.(((....))).))) | -24.9 kcal/mol | 35.2 °C
GTCCTAGGAAACTGGGAC ((((.((....)).)))) | -37.8 kcal/mol | 49.4 °C
GTCCTATCGAAAGATGAC (((..(((....)))))) | -8.25 kcal/mol | 23.4 °C
GTCCTCGAAAGAGAAGAC ((((((....)))..))) | -19.8 kcal/mol | 32.2 °C
GTCCTCGAAAGAGCTGAC ((((((....)))..))) | -12.4 kcal/mol | 29.5 °C
GTCCTCGAAAGAGGAGAC ((((((....)))..))) | -10.2 kcal/mol | 47.8 °C
GTCCTCGAAAGAGTGAC ((((((....))).))) | -25.7 kcal/mol | 46.3 °C
GTCCTCGAAAGAGTTGAC ((((((....)))..))) | -10.7 kcal/mol | 31.2 °C
GTCCTGCGAAAGCAAGAC (((.(((....))).))) | -23.3 kcal/mol | 48.1 °C
GTCGAACGAAAGTTAGAC (((.(((....))).))) | -33.1 kcal/mol | 52.6 °C
GTCGAACGAAAGTTGGAC (((.(((....))).))) | -46.4 kcal/mol | 50.6 °C
GTCGAAGGAAACTTCAAC ((.((((....)))).)) | -12.4 kcal/mol | 26.9 °C
GTCGAAGGAAACTTTGAC (((.(((....))).))) | -31.1 kcal/mol | 44.5 °C
GTCGACGAAAGTCGAGAC ((((((....)))..))) | -9.56 kcal/mol | 51.9 °C
GTCGACGAAAGTCGCGAC ((((((....)))..))) | -12.6 kcal/mol | 57.4 °C
GTCGAGCGAAAGCTGGAC (((.(((....))).))) | -28.9 kcal/mol | 56.1 °C
GTCGAGCGAAAGCTTGAC (((.(((....))).))) | -35.4 kcal/mol | 63.9 °C
GTCGAGGAAACTCGAC ((((((....)))))) | -45.2 kcal/mol | 63.3 °C

Sequence | folding enthalpy [1] | Tm [2]
GTCGAGGCGAAAGCCGAC (((..(((....)))))) | -9.98 kcal/mol | 51 °C
GTCGAGGGAAACCTCGGC (.(((((....))))).) | -35.8 kcal/mol | 57.3 °C
GTCGAGGGAAACCTTGAC (((.(((....))).))) | -38.5 kcal/mol | 48.7 °C
GTCGAGGGAAACTTCGAC (((((.(....).))))) | -42.6 kcal/mol | 49.6 °C
GTCGAGGGAAACTTCGGC (.(((.(....).))).) | -24.6 kcal/mol | 36.4 °C
GTCGAGTCGAAAGACGAC (((..(((....)))))) | -10.7 kcal/mol | 47 °C
GTCGATCGAAAGATGAC (((.(((....)))))) | -26.9 kcal/mol | 43.7 °C
GTCGATGGAAACATCAAC ((.((((....)))).)) | -17.6 kcal/mol | 34.7 °C
GTCGCAACGAAAGTTGAC (((..(((....)))))) | -12.1 kcal/mol | 29.4 °C
GTCGCAGGAAACCGCGAC (((((.(....).))))) | -43.1 kcal/mol | 58.9 °C
GTCGCAGGAAACTGTGGC (.(.(((....))).).) | -29.9 kcal/mol | 42.8 °C
GTCGCCGAAAGGCATGAC ((((((....)))..))) | -13.2 kcal/mol | 40.7 °C
GTCGCCGAAAGGCCCGAC ((((((....)))..))) | -11.6 kcal/mol | 37.4 °C
GTCGCCGAAAGGCCGGAC ((((((....)))..))) | -13.1 kcal/mol | 41.6 °C
GTCGCCGGAAACAGCGAC (((((.(....).))))) | -44.9 kcal/mol | 54.9 °C
GTCGCCGGAAACGGTGAC (((.(((....))).))) | -41.5 kcal/mol | 63.7 °C
GTCGCGGCGAAAGCCGAC (((..(((....)))))) | -7.7 kcal/mol | 42.2 °C
GTCGCTCGAAAGAGAGAC (((.(((....))).))) | -42.9 kcal/mol | 58.4 °C
GTCGCTGGAAACAGTGAC (((.(((....))).))) | -50.4 kcal/mol | 54.9 °C
GTCGCTGGAAACGGCGAC (((((.(....).))))) | -43.8 kcal/mol | 65.7 °C
GTCGGAGAAATCCGAC ((((((....)))))) | -35.7 kcal/mol | 61.7 °C
GTCGGAGGAAACTCCAAC ((.((((....)))).)) | -22.7 kcal/mol | 35.5 °C
GTCGGCCCGAAAGGGGAC (((..(((....)))))) | -12.6 kcal/mol | 43.3 °C

Sequence | folding enthalpy [1] | Tm [2]
GTCGGCCGAAAGGCGAC (((.(((....)))))) | -21.9 kcal/mol | 67.2 °C
GTCGGCGAAAGCCGCGAC ((((((....)))..))) | -11.6 kcal/mol | 57.7 °C
GTCGGCGCGAAAGCGGAC (((..(((....)))))) | -13.8 kcal/mol | 45.6 °C
GTCGGGAAACCGAC (((((....))))) | -24.2 kcal/mol | 66 °C
GTCGGGGGAAACCCTGGC (.(.(((....))).).) | -21.8 kcal/mol | 43.9 °C
GTCGGGGGAAACTCCGAC (((((.(....).))))) | -44.7 kcal/mol | 57.6 °C
GTCGGTCGAAAGACGAC (((.(((....)))))) | -29.2 kcal/mol | 55.1 °C
GTCGGTGGAAACACCGGC (.(((((....))))).) | -23.8 kcal/mol | 63.2 °C
GTCGGTGGAAACATCGGC (.((.((....)).)).) | -26.2 kcal/mol | 44.4 °C
GTCGTAACGAAAGTTGAC (((..(((....)))))) | -22.4 kcal/mol | 35.8 °C
GTCGTACGAAAGTAAGAC (((.(((....))).))) | -33.2 kcal/mol | 52.1 °C
GTCGTCCGAAAGGAAGAC (((.(((....))).))) | -33 kcal/mol | 55.9 °C
GTCGTCGAAAGACCAGAC ((((((....)))..))) | -16.6 kcal/mol | 34.9 °C
GTCGTCGAAAGACCGGAC ((((((....)))..))) | -16.9 kcal/mol | 37.4 °C
GTCGTCGAAAGACGAGAC ((((((....)))..))) | -10.8 kcal/mol | 49.8 °C
GTCGTCGCGAAAGCGGAC (((..(((....)))))) | -10.6 kcal/mol | 46.5 °C
GTCGTCGGAAACGACAAC ((.((((....)))).)) | -13 kcal/mol | 47.4 °C
GTCGTCGGAAACGATGGC (.(.(((....))).).) | -25.4 kcal/mol | 46.2 °C
GTCGTGACGAAAGTCGAC (((..(((....)))))) | -16.6 kcal/mol | 46.3 °C
GTCGTGGCGAAAGCCGAC (((..(((....)))))) | -17.2 kcal/mol | 54.6 °C
GTCGTGGGAAACTGCGAC ((((..(....)..)))) | -18.5 kcal/mol | 46.9 °C
GTCGTTCGAAAGAATGAC (((.(((....))).))) | -42.1 kcal/mol | 54.9 °C
GTCGTTGGAAACAATGAC (((.(((....))).))) | -32.5 kcal/mol | 48.3 °C

Sequence | folding enthalpy [1] | Tm [2]
GTCGTTGGAAACAGCGAC ((((.((....)).)))) | -37.5 kcal/mol | 52.4 °C
GTCGTTGGAAACGATGAC (((.(.(....).).))) | -13.5 kcal/mol | 49 °C
GTCGTTTCGAAAGAAGAC (((..(((....)))))) | -14 kcal/mol | 28.9 °C
GTCTAAGCGAAAGCTGAC (((..(((....)))))) | -17.2 kcal/mol | 43.1 °C
GTCTAAGGAAACTTAGAC (((((((....))))))) | -41.9 kcal/mol | 51.5 °C
GTCTACGAAAGTAACGAC ((((((....)))..))) | -16.4 kcal/mol | 31.3 °C
GTCTACGAAAGTACAGAC ((((((....)))..))) | -18.1 kcal/mol | 33.4 °C
GTCTACGAAAGTACGGAC ((((((....)))..))) | -12.1 kcal/mol | 34.1 °C
GTCTACGGAAACGCAGAC ((((.((....)).)))) | -35 kcal/mol | 45.1 °C
GTCTACGGAAACGTAAAC ((.((((....)))).)) | -14.4 kcal/mol | 27.7 °C
GTCTAGAAATAGAC (((((....))))) | -14.9 kcal/mol | 40.5 °C
GTCTAGACGAAAGTCGAC (((..(((....)))))) | -13.1 kcal/mol | 39.6 °C
GTCTAGGCGAAAGCCGAC (((..(((....)))))) | -10.8 kcal/mol | 44.5 °C
GTCTATGCGAAAGCAGAC (((..(((....)))))) | -16.9 kcal/mol | 42.1 °C
GTCTATTCGAAAGAAGAC (((..(((....)))))) | -8.48 kcal/mol | 23.8 °C
GTCTCACCGAAAGGTGAC (((..(((....)))))) | -7.93 kcal/mol | 36.1 °C
GTCTCACGAAAGTGCGAC (((.(((....))).))) | -38.7 kcal/mol | 50.3 °C
GTCTCACGAAAGTGGGAC (((.(((....))).))) | -41.5 kcal/mol | 60.3 °C
GTCTCAGCGAAAGCTGAC (((..(((....)))))) | -8.27 kcal/mol | 36.2 °C
GTCTCCGAAAGGACTGAC ((((((....)))..))) | -14.6 kcal/mol | 34.4 °C
GTCTCCGAAAGGAGCGAC ((((((....)))..))) | -16.1 kcal/mol | 53.9 °C
GTCTCCGAAAGGAGGAC ((((((....))).))) | -16.4 kcal/mol | 50.8 °C
